Measured values from ChEMBL document CHEMBL1255347, “Multiclonal outbreak of Klebsiella pneumoniae producing extended-spectrum beta-lactamase CTX-M-2 and novel variant CTX-M-59 in a neonatal intensive care unit in Brazil” (2008).
Values after ≈ are worked out from the molar mass of the structure shown.

The compounds below were run on Klebsiella pneumoniae (assay: Antimicrobial activity against CTX-M-2 and TEM-1 producing Klebsiella pneumoniae transconjugants/transformants with PFGE pulsotype I by Etest).
Format: functional
In short: (§1)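 The recipient was E. coli XL1-Blue Rifr NAr. Plasmids moved by broth mating, with transconjugants selected on LB agar containing ampicillin, rifampin and nalidixic acid, each at 50 μg/ml. Where mating failed, alkaline-lysis plasmid extracts were electroporated and selected on ampicillin 50 μg/ml. β-lactam MICs were read by Etest, with and without clavulanic acid.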

| SMILES | MIC |
| --- | --- |
| CC(C)(O/N=C(\C(=O)N[C@@H]1C(=O)N2C(C(=O)[O-])=C(C[n+]3ccccc3)CS[C@H]12)c1csc(N)n1)C(=O)O [CEFTAZIDIME] | 6 µg/mL (≈ 11 µM) |

The compounds below were run on Klebsiella pneumoniae (assay: Antimicrobial activity against CTX-M-2 and TEM-1 producing Klebsiella pneumoniae transconjugants/transformants with PFGE pulsotype J by Etest).
Format: functional
In short: as §1

| SMILES | MIC |
| --- | --- |
| CC(C)(O/N=C(\C(=O)N[C@@H]1C(=O)N2C(C(=O)[O-])=C(C[n+]3ccccc3)CS[C@H]12)c1csc(N)n1)C(=O)O [CEFTAZIDIME] | 12 µg/mL (≈ 22 µM) |

These compounds were tested on Klebsiella pneumoniae (assay: Antimicrobial activity against CTX-M-2 and TEM-1 producing Klebsiella pneumoniae transconjugants/transformants with PFGE pulsotype B by Etest in presence of clavulanic acid).
Format: functional
In short: as §1

| SMILES | MIC |
| --- | --- |
| CC(C)(O/N=C(\C(=O)N[C@@H]1C(=O)N2C(C(=O)[O-])=C(C[n+]3ccccc3)CS[C@H]12)c1csc(N)n1)C(=O)O [CEFTAZIDIME] | 0.19 µg/mL |

The compounds below were run on Klebsiella pneumoniae (assay: Antimicrobial activity against CTX-M-59 and TEM-1 producing Klebsiella pneumoniae transconjugants/transformants with PFGE pulsotype C by Etest in presence of clavulanic acid).
Format: functional
In short: as §1

| SMILES | MIC |
| --- | --- |
| CC(C)(O/N=C(\C(=O)N[C@@H]1C(=O)N2C(C(=O)[O-])=C(C[n+]3ccccc3)CS[C@H]12)c1csc(N)n1)C(=O)O [CEFTAZIDIME] | 0.25 µg/mL |

What follows are compounds tested on Klebsiella pneumoniae (assay: Antimicrobial activity against SHV-5 producing Klebsiella pneumoniae transconjugants/transformants with PFGE pulsotype D by Etest in presence of clavulanic acid).
Format: functional
In short: as §1

| SMILES | MIC |
| --- | --- |
| CC(C)(O/N=C(\C(=O)N[C@@H]1C(=O)N2C(C(=O)[O-])=C(C[n+]3ccccc3)CS[C@H]12)c1csc(N)n1)C(=O)O [CEFTAZIDIME] | 0.19 µg/mL |

The compounds below were run on Klebsiella pneumoniae (assay: Antimicrobial activity against CTX-M-59 and TEM-1 producing Klebsiella pneumoniae transconjugants/transformants with PFGE pulsotype E by Etest in presence of clavulanic acid).
Format: functional
In short: as §1

| SMILES | MIC |
| --- | --- |
| CC(C)(O/N=C(\C(=O)N[C@@H]1C(=O)N2C(C(=O)[O-])=C(C[n+]3ccccc3)CS[C@H]12)c1csc(N)n1)C(=O)O [CEFTAZIDIME] | 0.19 µg/mL |

The compounds below were run on Klebsiella pneumoniae (assay: Antimicrobial activity against CTX-M-2 and TEM-1 producing Klebsiella pneumoniae transconjugants/transformants with PFGE pulsotype F by Etest in presence of clavulanic acid).
Format: functional
In short: as §1

| SMILES | MIC |
| --- | --- |
| CC(C)(O/N=C(\C(=O)N[C@@H]1C(=O)N2C(C(=O)[O-])=C(C[n+]3ccccc3)CS[C@H]12)c1csc(N)n1)C(=O)O [CEFTAZIDIME] | 0.38 µg/mL |

The compounds below were run on Klebsiella pneumoniae (assay: Antimicrobial activity against CTX-M-59 and TEM-1 producing Klebsiella pneumoniae transconjugants/transformants with PFGE pulsotype G by Etest in presence of clavulanic acid).
Format: functional
In short: as §1

| SMILES | MIC |
| --- | --- |
| CC(C)(O/N=C(\C(=O)N[C@@H]1C(=O)N2C(C(=O)[O-])=C(C[n+]3ccccc3)CS[C@H]12)c1csc(N)n1)C(=O)O [CEFTAZIDIME] | 0.38 µg/mL |

Each compound was assayed on Klebsiella pneumoniae (assay: Antimicrobial activity against CTX-M-2 and TEM-1 producing Klebsiella pneumoniae transconjugants/transformants with PFGE pulsotype H by Etest in presence of clavulanic acid).
Format: functional

| SMILES | MIC |
| --- | --- |
| CC(C)(O/N=C(\C(=O)N[C@@H]1C(=O)N2C(C(=O)[O-])=C(C[n+]3ccccc3)CS[C@H]12)c1csc(N)n1)C(=O)O [CEFTAZIDIME] | 0.25 µg/mL |

What follows are compounds tested on Klebsiella pneumoniae (assay: Antimicrobial activity against CTX-M-2 and TEM-1 producing Klebsiella pneumoniae transconjugants/transformants with PFGE pulsotype I by Etest in presence of clavulanic acid).
Format: functional
In short: as §1

| SMILES | MIC |
| --- | --- |
| CC(C)(O/N=C(\C(=O)N[C@@H]1C(=O)N2C(C(=O)[O-])=C(C[n+]3ccccc3)CS[C@H]12)c1csc(N)n1)C(=O)O [CEFTAZIDIME] | 0.19 µg/mL |

What follows are compounds tested on Klebsiella pneumoniae (assay: Antimicrobial activity against CTX-M-2 and TEM-1 producing Klebsiella pneumoniae transconjugants/transformants with PFGE pulsotype J by Etest in presence of clavulanic acid).
Format: functional
In short: as §1

| SMILES | MIC |
| --- | --- |
| CC(C)(O/N=C(\C(=O)N[C@@H]1C(=O)N2C(C(=O)[O-])=C(C[n+]3ccccc3)CS[C@H]12)c1csc(N)n1)C(=O)O [CEFTAZIDIME] | 0.38 µg/mL |

What follows are compounds tested on Klebsiella pneumoniae (assay: Antimicrobial activity against CTX-M-2 producing Klebsiella pneumoniae with PFGE pulsotype A by Etest in presence of clavulanic acid).
Format: functional
In short: (§2)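 Clinical K. pneumoniae isolates from a neonatal ICU outbreak near São Paulo were typed by XbaI PFGE using Tenover criteria. Cultures were grown in LB broth at 37°C. Etest MICs followed the manufacturer's instructions, with cefotaxime and ceftazidime each tested with and without clavulanic acid.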

| SMILES | MIC |
| --- | --- |
| CC(C)(O/N=C(\C(=O)N[C@@H]1C(=O)N2C(C(=O)[O-])=C(C[n+]3ccccc3)CS[C@H]12)c1csc(N)n1)C(=O)O [CEFTAZIDIME] | 0.5 µg/mL |

These compounds were tested on Klebsiella pneumoniae (assay: Antimicrobial activity against CTX-M-2 producing Klebsiella pneumoniae with PFGE pulsotype B by Etest in presence of clavulanic acid).
Format: functional
In short: as §2

| SMILES | MIC |
| --- | --- |
| CC(C)(O/N=C(\C(=O)N[C@@H]1C(=O)N2C(C(=O)[O-])=C(C[n+]3ccccc3)CS[C@H]12)c1csc(N)n1)C(=O)O [CEFTAZIDIME] | 0.75 µg/mL |

The compounds below were run on Klebsiella pneumoniae (assay: Antimicrobial activity against CTX-M-59 producing Klebsiella pneumoniae with PFGE pulsotype C by Etest in presence of clavulanic acid).
Format: functional
In short: as §2

| SMILES | MIC |
| --- | --- |
| CC(C)(O/N=C(\C(=O)N[C@@H]1C(=O)N2C(C(=O)[O-])=C(C[n+]3ccccc3)CS[C@H]12)c1csc(N)n1)C(=O)O [CEFTAZIDIME] | 0.38 µg/mL |

The compounds below were run on Klebsiella pneumoniae (assay: Antimicrobial activity against SHV-5 producing Klebsiella pneumoniae with PFGE pulsotype D by Etest in presence of clavulanic acid).
Format: functional

| SMILES | MIC |
| --- | --- |
| CC(C)(O/N=C(\C(=O)N[C@@H]1C(=O)N2C(C(=O)[O-])=C(C[n+]3ccccc3)CS[C@H]12)c1csc(N)n1)C(=O)O [CEFTAZIDIME] | 0.25 µg/mL |

These compounds were tested on Klebsiella pneumoniae (assay: Antimicrobial activity against CTX-M-59 producing Klebsiella pneumoniae with PFGE pulsotype E by Etest in presence of clavulanic acid).
Format: functional
In short: (§3)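 MICs were determined by Etest strips following the manufacturer's instructions, using cefotaxime and ceftazidime each combined with clavulanic acid. The test strains were clinical NICU outbreak isolates confirmed as ESBL producers by disk diffusion. Pulsotypes were assigned by XbaI PFGE using Tenover relatedness criteria. Cultures were routinely grown in LB broth at 37°C.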

| SMILES | MIC |
| --- | --- |
| CC(C)(O/N=C(\C(=O)N[C@@H]1C(=O)N2C(C(=O)[O-])=C(C[n+]3ccccc3)CS[C@H]12)c1csc(N)n1)C(=O)O [CEFTAZIDIME] | 0.75 µg/mL |

What follows are compounds tested on Klebsiella pneumoniae (assay: Antimicrobial activity against CTX-M-2 producing Klebsiella pneumoniae with PFGE pulsotype F by Etest in presence of clavulanic acid).
Format: functional
In short: as §2

| SMILES | MIC |
| --- | --- |
| CC(C)(O/N=C(\C(=O)N[C@@H]1C(=O)N2C(C(=O)[O-])=C(C[n+]3ccccc3)CS[C@H]12)c1csc(N)n1)C(=O)O [CEFTAZIDIME] | 1.5 µg/mL |

What follows are compounds tested on Klebsiella pneumoniae (assay: Antimicrobial activity against CTX-M-59 producing Klebsiella pneumoniae with PFGE pulsotype G by Etest in presence of clavulanic acid).
Format: functional
In short: as §3

| SMILES | MIC |
| --- | --- |
| CC(C)(O/N=C(\C(=O)N[C@@H]1C(=O)N2C(C(=O)[O-])=C(C[n+]3ccccc3)CS[C@H]12)c1csc(N)n1)C(=O)O [CEFTAZIDIME] | 1 µg/mL |

Each compound was assayed on Klebsiella pneumoniae (assay: Antimicrobial activity against CTX-M-2 producing Klebsiella pneumoniae with PFGE pulsotype H by Etest in presence of clavulanic acid).
Format: functional
In short: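 Etest strips used per manufacturer's instructions to read MICs of cefotaxime and ceftazidime, each with clavulanic acid, on clinical NICU K. pneumoniae outbreak isolates. Isolates were typed by XbaI PFGE using Tenover criteria and routinely grown in LB broth at 37°C.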

| SMILES | MIC |
| --- | --- |
| CC(C)(O/N=C(\C(=O)N[C@@H]1C(=O)N2C(C(=O)[O-])=C(C[n+]3ccccc3)CS[C@H]12)c1csc(N)n1)C(=O)O [CEFTAZIDIME] | > 4 µg/mL |

The compounds below were run on Klebsiella pneumoniae (assay: Antimicrobial activity against CTX-M-2 producing Klebsiella pneumoniae with PFGE pulsotype I by Etest in presence of clavulanic acid).
Format: functional
In short: as §2

| SMILES | MIC |
| --- | --- |
| CC(C)(O/N=C(\C(=O)N[C@@H]1C(=O)N2C(C(=O)[O-])=C(C[n+]3ccccc3)CS[C@H]12)c1csc(N)n1)C(=O)O [CEFTAZIDIME] | 0.5 µg/mL |

Each compound was assayed on Klebsiella pneumoniae (assay: Antimicrobial activity against CTX-M-2 producing Klebsiella pneumoniae with PFGE pulsotype J by Etest in presence of clavulanic acid).
Format: functional
In short: as §2

| SMILES | MIC |
| --- | --- |
| CC(C)(O/N=C(\C(=O)N[C@@H]1C(=O)N2C(C(=O)[O-])=C(C[n+]3ccccc3)CS[C@H]12)c1csc(N)n1)C(=O)O [CEFTAZIDIME] | 0.75 µg/mL |

These compounds were tested on Escherichia coli (assay: Antimicrobial activity against CTX-M-2 and TEM-1 producing Escherichia coli transconjugants/transformants with PFGE pulsotype A by Etest in presence of clavulanic acid).

| SMILES | MIC |
| --- | --- |
| CC(C)(O/N=C(\C(=O)N[C@@H]1C(=O)N2C(C(=O)[O-])=C(C[n+]3ccccc3)CS[C@H]12)c1csc(N)n1)C(=O)O [CEFTAZIDIME] | 0.19 µg/mL |
